Legend:
Cavia porcellus [1] = organism: Cavia porcellus; experiment: In vitro bronchodilatory activity in guinea pig isolated tracheal strips; type: functional; settings: Trachea
[2] = test system: Thromboxane-A synthase (Oryctolagus cuniculus); experiment: Tested in vitro against rabbit thromboxane A2 synthetase (TXA2) at 1 uM
[3] = target: T1, Thromboxane-A synthase (Rattus norvegicus) (UniProt P49430); experiment: Tested ex vivo against TXA2 production in male SD rats at 1 hr after peroral dose of 30 mg/kg and anesthetized with ether; type: functional, organism-based; design: dose 30 mg/kg
T1 sequence (whole entry): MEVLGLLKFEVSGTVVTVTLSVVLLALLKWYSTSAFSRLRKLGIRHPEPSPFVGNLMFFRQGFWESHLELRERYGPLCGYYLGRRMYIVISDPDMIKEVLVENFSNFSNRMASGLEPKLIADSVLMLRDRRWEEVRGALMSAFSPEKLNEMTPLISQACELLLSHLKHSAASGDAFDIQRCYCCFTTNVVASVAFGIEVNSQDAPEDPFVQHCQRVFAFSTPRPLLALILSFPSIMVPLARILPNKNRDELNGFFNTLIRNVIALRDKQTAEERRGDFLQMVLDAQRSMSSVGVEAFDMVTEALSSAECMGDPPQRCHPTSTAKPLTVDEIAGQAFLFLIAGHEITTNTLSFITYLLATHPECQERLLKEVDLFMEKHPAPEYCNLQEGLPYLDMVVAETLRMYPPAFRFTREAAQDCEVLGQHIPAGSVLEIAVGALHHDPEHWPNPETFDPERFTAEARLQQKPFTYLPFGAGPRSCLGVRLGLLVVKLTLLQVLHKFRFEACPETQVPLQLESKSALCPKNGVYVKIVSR
Method in brief: (§1)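 Male SD rats (240–260 g), fasted 20 h, dosed orally with compound in 0.5% carboxymethylcellulose or vehicle alone. At 1 h, ether anesthesia and 2 mL cardiac blood taken and clotted at 37 °C for 90 min.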

[4] = target: T1, Thromboxane-A synthase (Rattus norvegicus); experiment: Tested ex vivo against TXA2 production in rat serum at 1 hr after peroral dose of 30 mg/kg and anesthetized with ether; type: functional, organism-based; design: dose 30 mg/kg; method in brief: as §1
Cavia porcellus [5] = experiment: In vivo inhibitory effect on airway constriction induced by histamine 2-5 ug/kg iv at 1 min after 10 mg/kg iv dose of compound; type: functional
Method in brief: (§2)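 Male Dunkin-Hartley guinea pigs anesthetized with pentobarbital 35 mg/kg ip, jugular vein and trachea cannulated, ventilated at 10 mL/kg, 60 strokes/min. Insufflation pressure recorded. Histamine 2–5 μg/kg iv repeated every 10 min until a reproducible control response. Compound 10 mg/kg iv 1 min before the next challenge.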

Cavia porcellus [6] = experiment: In vivo inhibitory effect on airway constriction induced by histamine 2-5 micro g/kg iv at 1 min after 10 mg/kg iv dose of compound; type: functional; method in brief: as §2
Rattus norvegicus [7] = experiment: Tested ex vivo against serum TXB2 production at 1 hr after oral dose of 3 mg/kg of drug to rat; type: functional; method in brief: as §1
Rattus norvegicus [8] = experiment: Tested ex vivo against serum TXB2 production at 1 hr after oral dose of 30 mg/kg of drug to rat; type: functional; method in brief: as §1

SMILES | IC50 (Cavia porcellus [1]) [µM] | inhibition [2] [%] | inhibition [4] [%] | also measured
O=C(c1cccs1)n1nc(-c2cccnc2)c2ccccc2c1=O | 12.3 | 37 |  | 
CCCCCCCCn1nc(-c2cccnc2)c2ccccc2c1=O | 21.9 | 99 |  | 
O=c1c2ccccc2c(-c2cccnc2)nn1CC1CCCCC1 | 0.209 | 98 |  | 
CCOC(=O)CCCn1nc(-c2cccnc2)c2ccccc2c1=O | 10 | 95 |  | 
CCn1nc(-c2cncs2)c2ccccc2c1=O | 0.562 | 77 | 69 | 
CCn1nc(-n2cncn2)c2ccccc2c1=O | 15.8 | 0 |  | 
Oc1nnc(-c2nccs2)c2ccccc12 | 4.57 |  |  | inhibition [3]: 23%
O=c1c2ccccc2c(-c2cccnc2)nn1CCSC1=NCCS1 | 10.5 |  |  | 
CC(C)NC(=O)CCCn1nc(-c2cccnc2)c2ccccc2c1=O | 64.6 | 89 |  | 
O=c1c2ccccc2c(-c2cccnc2)nn1CCn1ccnc1 |  | 37 |  | inhibition in vivo at 10 mg/kg (Cavia porcellus [6]): 97%
O=c1c2ccccc2c(-c2cccnc2)nn1C1CCCC1 | 2.75 | 97 | 80 | 
O=C1c2ccccc2C(=O)N1CCn1nc(-c2cccnc2)c2ccccc2c1=O | 21.9 | 87 |  | 
Oc1nnc(-c2cncs2)c2ccccc12 | 1.2 | 38 | 70 | 
CCn1nc(-n2ccnc2)c2ccccc2c1=O | 5.37 | 53 | 72 | 
CCCn1nc(-c2cccnc2)c2ccccc2c1=O | 3.16 | 86 | 93 | 
O=c1c2ccccc2c(-c2cccnc2)nn1CCSc1ncccn1 | 11 | 86 |  | 
Oc1nnc(-n2cncn2)c2ccccc12 | 16.6 |  |  | 
COC(=O)c1ccc(Cn2nc(-c3cccnc3)c3ccccc3c2=O)cc1 | 5.89 | 95 |  | 
CC(C)n1nc(-c2cccnc2)c2ccccc2c1=O | 3.09 | 87 | 82 | 
O=c1c2ccccc2c(-c2cccnc2)nn1S(=O)(=O)c1ccccc1 | 14.8 | 96 |  | 
CC(C)=CCn1nc(-c2cccnc2)c2ccccc2c1=O | 1.38 | 94 |  | 
CCn1nc(-c2cncnc2)c2ccccc2c1=O | 9.55 | 26 |  | 
C=CCn1nc(-c2cccnc2)c2ccccc2c1=O | 2.14 | 70 | 82 | inhibition in vivo at 10 mg/kg (Cavia porcellus [6]): 100%
CCCCn1nc(-c2cccnc2)c2ccccc2c1=O | 2.29 | 91 | 100 | 
O=C(O)Cn1nc(-c2cccnc2)c2ccccc2c1=O | > 100 | 13 |  | 

More lines, main results first:

IC50 (Cavia porcellus [1]) [µM] | inhibition [2] [%] | inhibition [4] [%] | SMILES | also measured
6.17 | 96 |  | O=c1c2ccccc2c(-c2cccnc2)nn1CCCCSc1ncccn1 | 
4.17 | 95 |  | O=c1c2ccccc2c(-c2cccnc2)nn1Cc1cccc(Cl)c1 | 
11 | 37 |  | CCn1nc(-c2cnccn2)c2ccccc2c1=O | 
3.39 |  |  | CC(C)n1nc(-c2cncs2)c2ccccc2c1=O | inhibition [3]: 71%
11.5 | 63 | 94 | Cn1nc(-c2cccnc2)c2ccccc2c1=O | inhibition in vivo at 10 mg/kg (Cavia porcellus [5]): 97%
9.12 |  |  | O=c1c2ccccc2c(-c2cccnc2)nn1CCSc1ccccc1 | inhibition [3]: 52%
43.7 | 28 | 0 | CCOC(=O)Cn1nc(-c2cccnc2)c2ccccc2c1=O | 
2.4 |  |  | CC(C)Cn1nc(-c2cncs2)c2ccccc2c1=O | 
> 1000 |  | 92 | O=C(O)/C=C/c1ccc(Cn2ccnc2)cc1 [OZAGREL] | inhibition in vivo at 10 mg/kg (Cavia porcellus [6]): 0%; inhibition in vivo at 3 mg/kg (Rattus norvegicus [7]): 86%; inhibition in vivo at 30 mg/kg (Rattus norvegicus [8]): 92%
9.77 | 32 |  | CC(=O)OCCn1nc(-c2cccnc2)c2ccccc2c1=O | 
10.2 | 26 | 78 | Oc1nnc(-c2cccnc2)c2ccccc12 | 
2.45 | 97 | 86 | O=c1c2ccccc2c(-c2cccnc2)nn1Cc1ccccc1 | 
24 | 43 | 77 | O=c1c2ccccc2c(-c2cccnc2)nn1CCn1cnnn1 | 
40.7 | 13 |  | CC(=O)Cn1nc(-c2cccnc2)c2ccccc2c1=O | 
3.16 | 4 | 5 | CCn1nc(-c2nccs2)c2ccccc2c1=O | 
9.33 | 55 |  | COCCn1nc(-c2cccnc2)c2ccccc2c1=O | 
26.3 | 93 |  | O=c1c2ccccc2c(-c2cccnc2)nn1CCNS(=O)(=O)c1ccccc1 | 
4.57 | 69 |  | O=c1c2ccccc2c(-c2cccnc2)nn1CCO | 
> 100 | 29 |  | NCCn1nc(-c2cccnc2)c2ccccc2c1=O | 
> 100 | 73 |  | O=C(O)CCCn1nc(-c2cccnc2)c2ccccc2c1=O | 
17 | 64 |  | O=C(O)c1ccc(Cn2nc(-c3cccnc3)c3ccccc3c2=O)cc1 | 
8.32 |  | 87 | Oc1nnc(-n2ccnc2)c2ccccc12 | 
